Reference: ChEMBL document CHEMBL4715796, “Discovery of Chromane Containing Hepatitis C Virus (HCV) NS5A Inhibitors with Improved Potency against Resistance-Associated Variants” (J Med Chem, 2016)

Experiment: Cytotoxicity against human HuH7 cells assessed as reduction in cell viability measured after 72 hrs by Hoechst/Alexa fluor 488 staining based Edu plus cell counting analysis
Parameters: species or system Huh-7
In short: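 Huh7 cells were seeded at 1,200 per well and treated with a 20-point twofold compound dilution series for 72 h, with EdU added for the last 18-20 h. Cells were then fixed and permeabilized, nuclei stained with Hoechst, and EdU labelled with Alexa Fluor 488 by click reaction. Plates were scanned with 405 nm (420-500 nm) and 488 nm (500-530 nm) detection, giving CC50.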

COC(=O)N[C@H](C(=O)N1CCC[C@H]1c1ncc(-c2cc(F)c3c(c2)OC(c2ccc4c(c2)OCCC4)n2c-3cc3cc(-c4cnc([C@@H]5CCCN5C(=O)[C@@H](NC(=O)OC)C(C)C)[nH]4)ccc32)[nH]1)C(C)C (stereo partly specified)
CC50 at 72 h: > 50 µM
